Values after ≈ are worked out from the molar mass of the structure shown.
Assays:
[1] = test system: Mycobacterium tuberculosis; assay: Antitubercular activity against Mycobacterium tuberculosis H37Rv ATCC 27294 measured after 7 days by broth microdilution method; format: functional; settings: H37Rv ATCC 27294, 168 h, time 7 day
How it was run: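 H37Rv in Middlebrook 7H9 with 10% ADC, 0.2% glycerol, 0.05% Tween-80. Inoculum ~10⁶ cfu/mL set by OD600. Twofold serial dilutions, 0.0064–0.00005 g/100 mL. Incubated at 37 °C for 7 days, then Presto blue resazurin read-out. MIC = lowest concentration inhibiting visible growth. Triplicate runs, each in duplicate.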

[2] = test system: Escherichia coli; assay: Antibacterial activity against Escherichia coli ATCC 25922 measured after 16 to 18 hrs; format: functional; settings: time 16-18 hrs
How it was run: (§1)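 Broth microdilution MIC. Strains grown on MHA; a single colony was grown overnight in CA-MHB at 37 °C with shaking for 18–24 h. Cultures were diluted by OD600 to ~10⁶ cfu/mL and exposed to compound at […]. Plates were incubated at 37 °C for 16-18 h. MIC = lowest concentration with no visible growth. Levofloxacin was the reference. Three independent runs, each in duplicate.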

[3] = test system: Staphylococcus aureus; assay: Antibacterial activity against Staphylococcus aureus ATCC 29213 measured after 16 to 18 hrs; format: functional; settings: time 16-18 hrs; how it was run: as §1
[4] = test system: Klebsiella pneumoniae; assay: Antibacterial activity against Klebsiella pneumoniae BAA-1705 measured after 16 to 18 hrs; format: functional; settings: ATCC BAA-1705, time 16-18 hrs; how it was run: as §1
[5] = test system: Acinetobacter baumannii; assay: Antibacterial activity against Acinetobacter baumannii BAA1605 measured after 16 to 18 hrs; format: functional; settings: time 16-18 hrs; how it was run: as §1
[6] = test system: Pseudomonas aeruginosa; assay: Antibacterial activity against Pseudomonas aeruginosa ATCC 27853 measured after 16 to 18 hrs; format: functional; settings: time 16-18 hrs; how it was run: as §1
[7] = test system: Mycobacteroides abscessus; assay: Antimycobacterial activity against Mycobacterium abscessus ATCC 19977 by broth microdilution method; format: functional
How it was run: (§2)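 Broth microdilution MIC in Middlebrook 7H9 with 10% ADC-Tween-80 (BSA, dextrose, 0.2% glycerol, 0.05% Tween-80). Inoculum ~10⁶ cfu/mL set by OD600. Compounds were twofold serially diluted, 0.0064–0.00005 g/100 mL (DMSO stocks). Presto blue resazurin dye was used as read-out. MIC = lowest concentration inhibiting visible growth. Triplicate runs, each in duplicate.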

[8] = test system: Mycolicibacterium fortuitum; assay: Antimycobacterial activity against Mycobacterium fortuitum ATCC 6841 by broth microdilution method; format: functional; how it was run: as §2
[9] = test system: Mycobacteroides chelonae; assay: Antimycobacterial activity against Mycobacterium chelonae ATCC 35752 by broth microdilution method; format: functional; how it was run: as §2
[10] = Cytotoxicity against African green monkey Vero cells assessed as reduction in cell viability measured after 72 hrs by MTT assay; format: cell-based; settings: chlorocebus sabaeus
How it was run: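 Vero cells (ATCC CCL-81), ~10³ cells/well, held 24 h at 37 °C in 5% CO₂. Compound at 100–5 mg/L for 72 h. MTT was added for 4 h, formazan dissolved in DMSO, OD read at 540 nm. CC50 = concentration giving 50% viability reduction. Doxorubicin was the positive control. Triplicate.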

[11] = Selectivity index, ratio of CC50 for cytotoxicity against African green monkey Vero cells to MIC for antibacterial activity against Staphylococcus aureus ATCC 29213; format: toxicity, cell-based; settings: read-out: Selectivity Index
How it was run: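 SI = Vero CC50 (MTT, 72 h) divided by MIC against S. aureus ATCC 29213 (CA-MHB broth microdilution, 16-18 h, 37 °C).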

[12] = test system: Staphylococcus aureus; assay: Antibacterial activity against methicillin-sensitive Staphylococcus aureus ATCC 29213 measured after 16 to 18 hrs; format: functional; settings: time 16-18 hrs; how it was run: as §1
[13] = test system: Staphylococcus aureus; assay: Antibacterial activity against methicillin-resistant Staphylococcus aureus NR100 measured after 16 to 18 hrs; format: functional; settings: time 16-18 hrs; how it was run: as §1
[14] = test system: Staphylococcus aureus; assay: Antibacterial activity against methicillin-resistant Staphylococcus aureus NR119 measured after 16 to 18 hrs; format: functional; settings: time 16-18 hrs; how it was run: as §1
[15] = test system: Staphylococcus aureus; assay: Antibacterial activity against methicillin-resistant Staphylococcus aureus NR10129 measured after 16 to 18 hrs; format: functional; settings: time 16-18 hrs; how it was run: as §1
[16] = test system: Staphylococcus aureus; assay: Antibacterial activity against methicillin-resistant Staphylococcus aureus NR10198 measured after 16 to 18 hrs; format: functional; settings: time 16-18 hrs; how it was run: as §1
[17] = test system: Staphylococcus aureus; assay: Antibacterial activity against methicillin-resistant Staphylococcus aureus NR10192 measured after 16 to 18 hrs; format: functional; settings: time 16-18 hrs; how it was run: as §1
[18] = test system: Staphylococcus aureus; assay: Antibacterial activity against methicillin-resistant Staphylococcus aureus NR10186 measured after 16 to 18 hrs; format: functional; settings: time 16-18 hrs; how it was run: as §1
[19] = test system: Staphylococcus aureus; assay: Antibacterial activity against methicillin-resistant Staphylococcus aureus NR10193 measured after 16 to 18 hrs; format: functional; settings: time 16-18 hrs; how it was run: as §1
[20] = test system: Staphylococcus aureus; assay: Antibacterial activity against methicillin-resistant Staphylococcus aureus NR10194 measured after 16 to 18 hrs; format: functional; settings: time 16-18 hrs; how it was run: as §1
[21] = test system: Staphylococcus aureus; assay: Antibacterial activity against methicillin-resistant Staphylococcus aureus NR10191 measured after 16 to 18 hrs; format: functional; settings: time 16-18 hrs; how it was run: as §1
[22] = test system: Staphylococcus aureus; assay: Antibacterial activity against vancomycin-resistant Staphylococcus aureus VRS1 measured after 16 to 18 hrs; format: functional; settings: time 16-18 hrs; how it was run: as §1
[23] = test system: Staphylococcus aureus; assay: Antibacterial activity against vancomycin-resistant Staphylococcus aureus VRS4 measured after 16 to 18 hrs; format: functional; settings: time 16-18 hrs; how it was run: as §1
[24] = test system: Staphylococcus aureus; assay: Antibacterial activity against vancomycin-resistant Staphylococcus aureus VRS12 measured after 16 to 18 hrs; format: functional; settings: time 16-18 hrs; how it was run: as §1

## O=C(Nc1ccc(Nc2nc(-c3ccccc3)nc3ccccc23)cc1)c1cc(Br)ccc1Cl
[1]
  MIC: 4 µg/mL (≈ 7.55 µM)

## COc1ccc(-c2nc(Nc3ccc(-c4nc5cc(Cl)ccc5[nH]4)cc3)c3ccccc3n2)cc1OC
[2]
  MIC: > 64 µg/mL
[3]
  MIC: 16 µg/mL (≈ 31.5 µM)
[4]
  MIC: > 64 µg/mL
[5]
  MIC: > 64 µg/mL
[6]
  MIC: > 64 µg/mL
[1]
  MIC: 32 µg/mL (≈ 63 µM)
[7]
  MIC: > 64 µg/mL
[8]
  MIC: > 64 µg/mL
[9]
  MIC: > 64 µg/mL
[10]
  CC50 at 72 h: > 100 µg/mL
[11]
  selectivity ratio: > 6.25

## O=[N+]([O-])c1ccc2[nH]c(-c3ccc(Nc4nc(-c5ccccc5)nc5ccccc45)cc3)nc2c1
[2]
  MIC: > 64 µg/mL
[3]
  MIC: > 64 µg/mL
[4]
  MIC: > 64 µg/mL
[5]
  MIC: > 64 µg/mL
[6]
  MIC: > 64 µg/mL
[1]
  MIC: 8 µg/mL (≈ 17.4 µM)
[7]
  MIC: > 64 µg/mL
[8]
  MIC: > 64 µg/mL
[9]
  MIC: > 64 µg/mL
[10]
  CC50 at 72 h: 100 µg/mL (≈ 218 µM)
[11]
  selectivity ratio: 12.5

## CC[C@@H](CO)NCCN[C@@H](CC)CO [ETHAMBUTOL]
[1]
  MIC: 1 µg/mL (≈ 4.89 µM)

## NNC(=O)c1ccncc1 [ISONIAZID]
[1]
  MIC: 0.03 µg/mL (≈ 0.219 µM)

## C[C@H]1COc2c(N3CCN(C)CC3)c(F)cc3c(=O)c(C(=O)O)cn1c23.C[C@H]1COc2c(N3CCN(C)CC3)c(F)cc3c(=O)c(C(=O)O)cn1c23.O [LEVOFLOXACIN]
[2]
  MIC: 0.125 µg/mL
[3]
  MIC: 0.015 µg/mL
[4]
  MIC: 64 µg/mL
[6]
  MIC: 0.5 µg/mL
[7]
  MIC: 1 µg/mL
[8]
  MIC: 0.03 µg/mL
[9]
  MIC: 0.03 µg/mL
[12]
  MIC: 0.125 µg/mL
[13]
  MIC: 0.25 µg/mL
[14]
  MIC: 16 µg/mL
[15]
  MIC: 0.25 µg/mL
[16]
  MIC: 8 µg/mL
[17]
  MIC: 16 µg/mL
[18]
  MIC: 8 µg/mL
[19]
  MIC: 32 µg/mL
[20]
  MIC: 0.125 µg/mL
[21]
  MIC: 32 µg/mL
[22]
  MIC: 32 µg/mL
[23]
  MIC: > 64 µg/mL
[24]
  MIC: 32 µg/mL

## C[C@@H](O)[C@H]1C(=O)N2C(C(=O)O)=C(S[C@@H]3CN[C@H](C(=O)N(C)C)C3)[C@H](C)[C@H]12 [MEROPENEM]
[12]
  MIC: 0.0625 µg/mL (≈ 0.163 µM)
[13]
  MIC: 32 µg/mL (≈ 83.4 µM)
[14]
  MIC: 64 µg/mL (≈ 167 µM)
[15]
  MIC: 4 µg/mL (≈ 10.4 µM)
[16]
  MIC: 4 µg/mL (≈ 10.4 µM)
[17]
  MIC: 64 µg/mL (≈ 167 µM)
[18]
  MIC: 8 µg/mL (≈ 20.9 µM)
[19]
  MIC: 64 µg/mL (≈ 167 µM)
[20]
  MIC: 1 µg/mL (≈ 2.61 µM)
[21]
  MIC: 64 µg/mL (≈ 167 µM)
[22]
  MIC: 64 µg/mL (≈ 167 µM)
[23]
  MIC: 64 µg/mL (≈ 167 µM)
[24]
  MIC: 16 µg/mL (≈ 41.7 µM)

## COc1cccc(OC)c1C(=O)N[C@@H]1C(=O)N2[C@@H]1SC(C)(C)[C@@H]2C(=O)O [METHICILLIN]
[12]
  MIC: 1 µg/mL (≈ 2.63 µM)
[13]
  MIC: > 64 µg/mL
[14]
  MIC: > 64 µg/mL
[15]
  MIC: > 64 µg/mL
[16]
  MIC: > 64 µg/mL
[17]
  MIC: > 64 µg/mL
[18]
  MIC: > 64 µg/mL
[19]
  MIC: > 64 µg/mL
[20]
  MIC: 32 µg/mL (≈ 84.1 µM)
[21]
  MIC: > 64 µg/mL
[22]
  MIC: > 64 µg/mL
[23]
  MIC: > 64 µg/mL
[24]
  MIC: > 64 µg/mL

## CO[C@H]1/C=C/O[C@@]2(C)Oc3c(C)c(O)c4c(O)c(c(/C=N/N5CCN(C)CC5)c(O)c4c3C2=O)NC(=O)/C(C)=C\C=C\[C@H](C)[C@H](O)[C@@H](C)[C@@H](O)[C@@H](C)[C@H](OC(C)=O)[C@@H]1C [RIFAMPIN]
[1]
  MIC: 0.06 µg/mL (≈ 0.0729 µM)

## CN[C@@H]1[C@H](O[C@H]2[C@H](O[C@H]3[C@H](O)[C@@H](O)[C@H](N=C(N)N)[C@@H](O)[C@@H]3N=C(N)N)O[C@@H](C)[C@]2(O)C=O)O[C@@H](CO)[C@H](O)[C@H]1O [STREPTOMYCIN]
[1]
  MIC: 1 µg/mL (≈ 1.72 µM)

## CN[C@H](CC(C)C)C(=O)N[C@H]1C(=O)N[C@@H](CC(N)=O)C(=O)N[C@H]2C(=O)N[C@H]3C(=O)N[C@H](C(=O)N[C@H](C(=O)O)c4cc(O)cc(O)c4-c4cc3ccc4O)[C@H](O)c3ccc(c(Cl)c3)Oc3cc2cc(c3O[C@@H]2O[C@H](CO)[C@@H](O)[C@H](O)[C@H]2O[C@H]2C[C@](C)(N)[C@H](O)[C@H](C)O2)Oc2ccc(cc2Cl)[C@H]1O [VANCOMYCIN]
[22]
  MIC: > 64 µg/mL
[23]
  MIC: > 64 µg/mL
[24]
  MIC: > 64 µg/mL

From ChEMBL document CHEMBL4706624, “Synthesis and evaluation of new quinazoline-benzimidazole hybrids as potent anti-microbial agents against multidrug resistant Staphylococcus aureus and Mycobacterium tuberculosis” (Eur J Med Chem, 2021)
